Laboratory results from ChEMBL document CHEMBL4673192, “Structure-activity relationship studies on 2,5,6-trisubstituted benzimidazoles targeting Mtb-FtsZ as antitubercular agents” (RSC Med Chem, 2021).
Converted amounts (≈) assume the structure as drawn.

Assays:
[1] = test system: Mycobacterium tuberculosis; assay: Antitubercular activity against Mycobacterium tuberculosis H37Rv incubated for 6 days by alamar blue assay; type: functional; settings: 144 h, time 6 day
Outline: (§1)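 MABA (protocol A): Mtb H37Rv grown in 7H9 with 10% OADC and 0.05% Tween-80 and used at mid-log phase. Compounds from DMSO stocks were serially diluted 2-fold, and the inoculum was set to OD600 0.005. Plates were incubated 6 days at 37 °C, then Alamar Blue was added for a further 24 h. MIC is the lowest concentration (μg mL−1) preventing the colour change.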

[2] = test system: Mycobacterium tuberculosis; assay: Antitubercular activity against mid logarithmic stage Mycobacterium tuberculosis H37Rv incubated for 6 days by alamar blue assay; type: functional; settings: 144 h, time 6 day
Outline: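 Protocol B: the mid-log H37Rv culture (OD580 0.4) was diluted 1:100 and mixed with an equal volume of serially diluted compound (DMSO). After 6 days at 37 °C, Alamar blue plus 20% Tween 80 was added. Plates were read 24 h later at 570 nm against a 600 nm reference. Untreated inoculum wells gave the survival-inhibition curve, and rifampicin served as positive control.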

[3] = test system: Mycobacterium tuberculosis; assay: Antitubercular activity against Mycobacterium tuberculosis H37Rv by microplate alamar blue assay; type: functional; outline: as §1
[4] = test system: Mycobacterium tuberculosis; assay: Antitubercular activity against Mycobacterium tuberculosis H37Rv infected in immune compromised GKO mouse assessed as lung log CFU reduction; type: functional
[5] = test system: Mycobacterium tuberculosis; assay: Antitubercular activity against Mycobacterium tuberculosis H37Rv infected in immune compromised GKO mouse assessed as spleen log CFU reduction; type: functional
[6] = Cytotoxicity against human HepG2 cells assessed as reduction in cell viability at 20 uM incubated for 72 hrs by MTT assay relative to control; type: cell-based; settings: read-out: INH
Outline: (§2)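 MTT assay: cells were seeded at 2500/well and attached overnight to 70–90% confluency (HepG2 in RPMI-1640, WI-38 in DMEM, each with 10% FBS). Compound was given at 20 μM final with 0.5% DMSO for 72 h. MTT was applied for 4 h in the dark and the formazan dissolved in DMSO, with OD read at 570 nm. % inhibition is relative to the DMSO control, mean of triplicate.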

[7] = Cytotoxicity against human WI-38 cells assessed as reduction in cell viability at 20 uM incubated for 72 hrs by MTT assay relative to control; type: cell-based; settings: read-out: INH; outline: as §2
[8] = Therapeutic index, ratio of IC50 for human WI-38 cells to MIC for Mycobacterium tuberculosis H37Rv; type: toxicity; settings: read-out: TI
WI-38 = assay: Cytotoxicity against human WI-38 cells assessed as reduction in cell viability incubated for 72 hrs by MTT assay; type: cell-based; settings: WI-38, 72 h

Row | SMILES | MIC99 [1] [µg/mL] | further results
1 | CCCCOC(=O)Nc1cc2nc(C3CCCCC3)[nH]c2cc1N(C)C | 0.06 (≈ 0.167 µM) | MIC99 [2]: 0.008 µg/mL (≈ 0.0223 µM)
2 | CN(C)c1cc2[nH]c(C3CCCCC3)nc2cc1NC(=O)c1ccc(C(F)(F)F)cc1F |  | MIC [3]: 0.16 µg/mL (≈ 0.357 µM); Activity [4]: 5.7 log10CFU; Activity [5]: 3.9 log10CFU
3 | CN(C)c1cc2[nH]c(C3CCCCC3)nc2cc1NC(=O)c1ccc(OC(F)(F)F)cc1F | 0.16 (≈ 0.344 µM) | cytotoxicity at 72 h, 20 µM [6]: 57%; MIC [3]: 0.16 µg/mL (≈ 0.344 µM); Activity [4]: 5.7 log10CFU; cytotoxicity at 72 h, 20 µM [7]: 78%; Activity [5]: 3.9 log10CFU; MIC99 [2]: 0.019 µg/mL (≈ 0.0409 µM)
4 | CCCCOC(=O)Nc1cc2nc(CN3CCOCC3)[nH]c2cc1N(C)C | 2.4 (≈ 6.39 µM) | MIC99 [2]: 1.6 µg/mL (≈ 4.26 µM)
5 | Cc1ccc(C(=O)Nc2cc3nc(C4CCCC4)[nH]c3cc2N(C)C)cc1 | 0.625 (≈ 1.72 µM) | 
6 | COc1ccc(CC(=O)Nc2cc3nc(CN(C)c4ccccc4)[nH]c3cc2N(C)C)cc1 | > 10 | 
7 | CCCCOC(=O)Nc1cc2nc(CN(C)c3ccccc3)[nH]c2cc1N(C)C | 0.16 (≈ 0.405 µM) | 
8 | COc1ccc(C(=O)Nc2cc3nc(Cc4ccccc4)[nH]c3cc2N(C)C)cc1 | 1.25 (≈ 3.12 µM) | 
9 | Cc1ccc(C(=O)Nc2cc3nc(Cc4ccccc4)[nH]c3cc2N(C)C)cc1 | 1.56 (≈ 4.06 µM) | 
10 | CN(C)c1cc2[nH]c(C3CCCC3)nc2cc1NC(=O)c1ccccc1 | 1.56 (≈ 4.48 µM) | 
11 | CCCCOC(=O)Nc1cc2nc(SCC3CCCCC3)[nH]c2cc1N(C)C | 0.015 (≈ 0.0371 µM) | cytotoxicity at 72 h, 20 µM [6]: 0%; selectivity ratio [8]: > 100; cytotoxicity at 72 h, 20 µM [7]: 52%; IC50 (WI-38): 20 µM; MIC99 [2]: 0.0039 µg/mL (≈ 0.00964 µM)
12 | CN(C)c1cc2[nH]c(Cc3ccccc3)nc2cc1NC(=O)c1ccc(F)cc1 | 0.63 (≈ 1.62 µM) | 
13 | CCC(CC)c1nc2cc(NC(=O)c3ccc(OC)c(OC)c3)c(N(C)C)cc2[nH]1 | 12.5 (≈ 30.4 µM) | 
14 | CCCCOC(=O)Nc1cc2nc(C3CCOCC3)[nH]c2cc1N(C)C | > 2.5 | 
15 | CN(C)c1cc2[nH]c(C3CCOCC3)nc2cc1NC(=O)c1ccc(OC(F)(F)F)cc1F | 10 (≈ 21.4 µM) | 
16 | CCC(CC)c1nc2cc(NC(=O)c3ccc(OC(F)(F)F)cc3)c(N(C)C)cc2[nH]1 | 0.31 (≈ 0.714 µM) | 
17 | CCC(CC)c1nc2cc(NC(=O)c3ccccc3)c(N(C)C)cc2[nH]1 | 1.56 (≈ 4.45 µM) | 
18 | CN(C)c1cc2[nH]c(Cc3ccccc3)nc2cc1NC(=O)C(C)(C)C | > 10 | 
19 | CN(C)c1cc2[nH]c(C3CCCC3)nc2cc1NC(=O)c1ccc(F)cc1F | 0.625 (≈ 1.63 µM) | 

Row | SMILES | MIC99 [1] [µg/mL] | further results
20 | CCC(CC)C(=O)Nc1cc2nc(C3CCCC3)[nH]c2cc1N(C)C | > 50 | 
21 | CCCCOC(=O)Nc1cc2nc(C(CC)CC)[nH]c2cc1N(C)C | 0.078 (≈ 0.225 µM) | cytotoxicity at 72 h, 20 µM [6]: 32%; cytotoxicity at 72 h, 20 µM [7]: 77%
22 | CCCc1ccc(C(=O)Nc2cc3nc(CN(C)c4ccccc4)[nH]c3cc2N(C)C)cc1 | 5 (≈ 11.3 µM) | 
23 | CCC(CC)c1nc2cc(NC(=O)c3ccc(C)cc3)c(N(C)C)cc2[nH]1 | 0.5 (≈ 1.37 µM) | 
24 | CCCCOC(=O)Nc1cc2nc(SCC)[nH]c2cc1N(C)C | 1.2 (≈ 3.57 µM) | MIC99 [2]: 0.16 µg/mL (≈ 0.476 µM)
25 | CN(C)c1cc2[nH]c(C3CCCC3)nc2cc1NC(=O)C1CCC1 | > 10 | 
26 | CCC(CC)c1nc2cc(NC(=O)c3ccccc3OC)c(N(C)C)cc2[nH]1 | 1.56 (≈ 4.1 µM) | 
27 | CN(C)c1cc2[nH]c(C3CCCC3)nc2cc1NC(=O)C(C)(C)C | 50 (≈ 152 µM) | 
28 | CCCCOC(=O)Nc1cc2nc(SC3CCCCC3)[nH]c2cc1N(C)C |  | cytotoxicity at 72 h, 20 µM [6]: 50%; cytotoxicity at 72 h, 20 µM [7]: 87%; MIC99 [2]: < 0.0081 µg/mL
29 | CCC(CC)C(=O)Nc1cc2nc(Cc3ccccc3)[nH]c2cc1N(C)C | > 10 | 
30 | CCCCOC(=O)Nc1cc2nc(SCc3ccccc3)[nH]c2cc1N(C)C | 0.31 (≈ 0.778 µM) | 
31 | CCCCOC(=O)Nc1cc2nc(SC)[nH]c2cc1N(C)C | 9.6 (≈ 29.8 µM) | MIC99 [2]: 1.28 µg/mL (≈ 3.97 µM)
32 | CN(C)c1cc2[nH]c(Cc3ccccc3)nc2cc1NC(=O)c1ccccc1 | 1.25 (≈ 3.37 µM) | 
33 | CN(C)c1cc2[nH]c(CN(C)c3ccccc3)nc2cc1NC(=O)c1ccc(C(C)(C)C)cc1 | 2.5 (≈ 5.49 µM) | 
34 | CC(C)c1nc2cc(NC(=O)c3ccc(C(C)(C)C)cc3)c(N(C)C)cc2[nH]1 | 0.78 (≈ 2.06 µM) | 
35 | CN(C)c1cc2[nH]c(Cc3ccccc3)nc2cc1NC(=O)c1ccc(F)cc1F | 0.63 (≈ 1.55 µM) | 
36 | CCCCOC(=O)Nc1cc2nc(CN3CCCC3)[nH]c2cc1N(C)C | 2.4 (≈ 6.68 µM) | MIC99 [2]: 1.6 µg/mL (≈ 4.45 µM)
37 | CCCCOC(=O)Nc1cc2nc(C(C)C)[nH]c2cc1N(C)C | 1.25 (≈ 3.93 µM) | 
38 | CCC(CC)c1nc2cc(NC(=O)c3ccc(F)cc3)c(N(C)C)cc2[nH]1 | 0.78 (≈ 2.12 µM) | 

Row | SMILES | MIC99 [1] [µg/mL] | further results
39 | CN(C)c1cc2[nH]c(CN(C)c3ccccc3)nc2cc1NC(=O)c1ccc(OC(F)(F)F)cc1F | 0.29 (≈ 0.578 µM) | cytotoxicity at 72 h, 20 µM [6]: 30%; cytotoxicity at 72 h, 20 µM [7]: 59%; MIC99 [2]: 0.19 µg/mL (≈ 0.379 µM)
40 | CN(C)c1cc2[nH]c(C3CCOCC3)nc2cc1NC(=O)c1ccc(OC(F)(F)F)cc1 | > 10 | 
41 | CN(C)c1cc2[nH]c(CN(C)c3ccccc3)nc2cc1NC(=O)c1ccc(F)cc1F | 1.25 (≈ 2.87 µM) | 
42 | CCCCOC(=O)Nc1cc2nc(Cc3ccccc3)[nH]c2cc1N(C)C | < 0.078 | cytotoxicity at 72 h, 20 µM [6]: 80%; cytotoxicity at 72 h, 20 µM [7]: 93%
43 | CCCCOC(=O)Nc1cc2nc(CN(CCC)CCC)[nH]c2cc1N(C)C | 0.16 (≈ 0.411 µM) | cytotoxicity at 72 h, 20 µM [6]: 0%; cytotoxicity at 72 h, 20 µM [7]: 4%
44 | CN(C)c1cc2[nH]c(C3CCCC3)nc2cc1NC(=O)c1ccc(F)cc1 | 0.78 (≈ 2.13 µM) | 
45 | CCCCOC(=O)Nc1cc2nc(-c3cccs3)[nH]c2cc1N(C)C | > 10 | 
46 | CCCCOC(=O)Nc1cc2nc(C3CCCC3)[nH]c2cc1N(C)C | 0.31 (≈ 0.9 µM) | cytotoxicity at 72 h, 20 µM [6]: 42%; cytotoxicity at 72 h, 20 µM [7]: 86%
47 | CCC(CC)c1nc2cc(NC(=O)c3ccc(F)cc3F)c(N(C)C)cc2[nH]1 | 0.71 (≈ 1.84 µM) | 
48 | CN(C)c1cc2[nH]c(C3CCCC3)nc2cc1NC(=O)c1ccc(OC(F)(F)F)cc1 | 1.56 (≈ 3.61 µM) | 
49 | CN(C)c1cc2[nH]c(C3CCCC3)nc2cc1NC(=O)c1ccc(C(C)(C)C)cc1 | 0.78 (≈ 1.93 µM) | 
50 | COc1ccccc1C(=O)Nc1cc2nc(C3CCCC3)[nH]c2cc1N(C)C | 12.5 (≈ 33 µM) | 
51 | CN(C)c1cc2[nH]c(Cc3ccccc3)nc2cc1NC(=O)c1ccc(C(C)(C)C)cc1 | 0.33 (≈ 0.774 µM) | 
52 | CCCCOC(=O)Nc1cc2nc(SC(C)C)[nH]c2cc1N(C)C | 0.31 (≈ 0.884 µM) | 
53 | Cc1ccc(C(=O)Nc2cc3nc(CN(C)c4ccccc4)[nH]c3cc2N(C)C)cc1 | 1.25 (≈ 3.02 µM) | 
54 | CCCCOC(=O)Nc1cc2nc(Sc3ccccc3)[nH]c2cc1N(C)C | 0.31 (≈ 0.806 µM) | 
55 | COc1ccc(C(=O)Nc2cc3nc(C4CCCC4)[nH]c3cc2N(C)C)cc1 | 1.25 (≈ 3.3 µM) | 
56 | CCCCOC(=O)Nc1cc2nc(CN3CCCCC3)[nH]c2cc1N(C)C | 0.14 (≈ 0.375 µM) | cytotoxicity at 72 h, 20 µM [6]: 0%; cytotoxicity at 72 h, 20 µM [7]: 60%; MIC99 [2]: 0.09 µg/mL (≈ 0.241 µM)
57 | CN(C)c1cc2[nH]c(Cc3ccccc3)nc2cc1NC(=O)c1ccc(OC(F)(F)F)cc1 | 1.25 (≈ 2.75 µM) | 
